Reference: ChEMBL document CHEMBL1146549, “Five new cassane diterpenes from Myrospermum frutescens with activity against Trypanosoma cruzi” (J Nat Prod, 2003)

How the values were obtained:
Trypanosoma cruzi [1] = test: Antitrypanosomal activity against Trypanosoma cruzi epimastigotes after 3 days; type: functional, organism-based; details: 72 h
Outline: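 Recombinant epimastigotes grown in LIT medium with 10% calf serum at 28 °C, seeded at 1 × 10^5/mL with test compounds. After 3 days, CPRG and Nonidet P-40 added as in the intracellular assay, OD 570 nm. Amphotericin B as positive control. IC50 derived as in the intracellular assay.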

HFF = test: Cytotoxicity against HFF after 3 days by MTT assay; type: cell-based; details: Homo sapiens, 72 h
Outline: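 Primary human foreskin fibroblasts adhered to 96-well plates, exposed to compounds, and viability assessed by MTT reduction after 3 days at 37 °C in CO2. IC50 derived as in the intracellular assay.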

Trypanosoma cruzi [2] = test: Antitrypanosomal activity against Trypanosoma cruzi Tulahuen clone C4 trypomastigotes in HFF after 7 days by beta-galactosidase reporter gene assay; type: functional, organism-based; details: 168 h
Outline: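 HFF seeded at 1 × 10^3/well in RPMI-1640 without phenol red plus 10% fetal calf serum, overnight. βGal-expressing trypomastigotes added at 1 × 10^3/well, overnight, then serial dilutions (final 50, 10, 2 µg/mL). DMSO ≤0.1% final; vehicle control. Read at 7 days post-infection: CPRG 100 µM, Nonidet P-40 0.1% final, 4-6 h at 37 °C, OD 570 nm. Duplicates, ≥3 experiments, SD.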

[3] = Ratio of IC50 for HFF to IC50 for Trypanosoma cruzi epimastigotes
[4] = Ratio of IC50 for HFF to IC50 for Trypanosoma cruzi Tulahuen clone C4 trypomastigotes

Compound `C=CC1=C(C)[C@@H]2CC(=O)[C@H]3[C@](C)(CO)CCC[C@]3(C)[C@H]2CC1` has an IC50 (Trypanosoma cruzi [1]) of 36 µM.

For `C[C@@H]1[C@H](O)[C@@H](C)/C=C/C=C/C=C/C=C/C=C/C=C/C=C/[C@H](O[C@@H]2O[C@H](C)[C@@H](O)[C@H](N)[C@@H]2O)C[C@@H]2O[C@](O)(C[C@@H](O)C[C@@H](O)[C@H](O)CC[C@@H](O)C[C@@H](O)CC(=O)O[C@H]1C)C[C@H](O)[C@H]2C(=O)O` [AMPHOTERICIN B], the IC50 (Trypanosoma cruzi [1]) was 1 µM.

Work on `C=CC1=C(C)[C@@H]2C[C@@H](OC(C)=O)[C@H]3[C@](C)(COC(C)=O)CCC[C@]3(C)[C@H]2CC1` yielded an IC50 (Trypanosoma cruzi [1]) of 59 µM.

Compound `C=C[C@@]1(O)CC[C@H]2[C@@H](C[C@@H](O)[C@H]3[C@](C)(COC(C)=O)CCC[C@]23C)C1=C` has an IC50 (HFF) of 124 µM, an IC50 (Trypanosoma cruzi [1]) of 16.5 µM and an IC50 (Trypanosoma cruzi [2]) of 35.8 µM.

Compound `C=CC1=C(C)[C@@H]2C[C@@H](O)[C@H]3[C@](C)(COC(C)=O)CCC[C@]3(C)[C@H]2CC1` has an IC50 (HFF) of 118 µM, an IC50 (Trypanosoma cruzi [1]) of 11.5 µM and an IC50 (Trypanosoma cruzi [2]) of 25.9 µM. It also gave a Ratio IC50 [3] of 10.

With `CC1CS(=O)(=O)CCN1/N=C/c1ccc([N+](=O)[O-])o1` (stereo not given) [NIFURTIMOX] the IC50 (Trypanosoma cruzi [2]) was 11 µM.

`C=CC1=C(C)[C@@H]2CC[C@H]3[C@](C)(CO)CCC[C@]3(C)[C@H]2CC1` gave an IC50 (HFF) of 149 µM, an IC50 (Trypanosoma cruzi [1]) of 48.6 µM and an IC50 (Trypanosoma cruzi [2]) of 17.4 µM. For the same compound, the Ratio IC50 [4] was 9.

`C=CC1=C(C)[C@@H]2CC[C@H]3[C@@](COC(C)=O)(C(=O)O)CCC[C@]3(C)[C@H]2CC1` showed an IC50 (Trypanosoma cruzi [1]) of 104 µM.

`C=CC1=C(C)[C@@H]2C[C@@H](O)[C@H]3[C@](C)(CO)CCC[C@]3(C)[C@H]2CC1` showed an IC50 (HFF) of 148 µM, an IC50 (Trypanosoma cruzi [1]) of 56 µM and an IC50 (Trypanosoma cruzi [2]) of 16.6 µM. For the same compound, the Ratio IC50 [4] was 9.
